Measured values gathered from unrelated publications.
Lines come from different studies, so protocols differ.

Compound	cell line	assay	setting	measurement	result
Nc1nc(N)c(CNCCc2ccc(F)cc2)c(C2CC2)n1	Vero	cell growth or viability, SRB		IC50	> 100 µM
O=C1OC[C@H](Cc2cccc(O)c2)[C@H]1Cc1cccc(O)c1	SPCA1	cell growth or viability, MTT		IC50	42.2 µM
Cc1nc(Nc2ncc(C(=O)Nc3c(C)cccc3Cl)s2)cc(N2CCN(CCO)CC2)n1	SK-BR-3	cell growth or viability, WST-1	72 h	GI50	1.6 µM
N.N.[Cl][Pt][Cl]	HL-60	cell growth or viability, MTT	48 h	IC50	1.17 µM
COC(=O)[C@@H](N)CCCNC(N)=N[N+](=O)[O-]	RAW264.7	NO release, inhibitor, Griess	250 µM, LPS-stimulated	inhibition	54%
COc1cc2oc3cc(O)c(OC)c(CC=C(C)C)c3c(=O)c2c(O)c1CC=C(C)C	22Rv1	cell growth or viability	48 h	IC50	27.1 µM
Nc1nc(N)c(CNCCc2ccccc2F)c(C2CC2)n1	Vero	cell growth or viability, SRB		IC50	> 100 µM
COc1cc(O)c(C(=O)/C=C/c2ccccc2)c(OC)c1	SPCA1	cell growth or viability, MTT		IC50	31.7 µM
C[C@H]1CN(c2ccncc2NC(=O)c2ccc(F)c(-c3c(F)cccc3F)n2)C[C@@H](N)[C@@H]1O	U-266	cell growth or viability, thymidine uptake		GI50	0.342 µM
COc1ccc(/C=C/C(=O)c2c(O)cc(OC)cc2OC)cc1	SPCA1	cell growth or viability, MTT		IC50	19.1 µM
N.N.[Cl][Pt][Cl]	SMMC-7721	cell growth or viability, MTT	20 µM	inhibition	73.8%
N.N.[Cl][Pt][Cl]	CD4	cell growth or viability	72 h	IC50	2.2 µg/mL
Nc1nc(N)c(CNCCc2ccc(Cl)cc2)c(C2CC2)n1	Vero	cell growth or viability, SRB		IC50	70 µM
O=C(CC(=O)c1ccccc1)c1ccccc1	HL-60	cell growth or viability, resazurin	72 h, dark	IC50	15.5 µM
